In paper PMC10763849 (Journal of Enzyme Inhibition and Medicinal Chemistry, 2023):

Tested on: HCT116 (KRAS(mut)/p53(wt)) cells xenograft
Test: In vivo anti-tumour activity, HCT116 xenograft
Set-up: species or system BALB/c nude mice
Conditions: i.p. 10 mg/kg, every 3 d, five times; for body weight changes: BALB/c nude mice; for tumour volume compared with the vehicle group: HCT116 xenograft
Procedure, shortened: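 Six-week-old BALB/c nude mice received 1 × 10^7 HCT116 cells in 200 µL subcutaneously in the right flank. At 80–120 mm3, mice were randomised into four groups of 5. They were dosed i.p. in PBS pH 7.4 (0.2 ml) every 3 days ×5: vehicle or test compound at 1, 10 or 20 mg/kg; a second study used 10 mg/kg with reference inhibitors. Tumour volume was (min² × max)/2, with body weight recorded; mean ± SD.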

Structure (SMILES): O=C(CCCCCCC(=O)Nc1ccccc1)NO [SAHA, Vorinostat]
- body weight changes: stable trend
- tumour volume compared with the vehicle group: smaller than that of the vehicle group

Structure (SMILES): CN1CCN(Cc2ccc(Nc3ncc(Cl)c(Nc4ccccc4S(=O)(=O)N(C)C)n3)cc2)CC1 [TP0903]
- body weight changes: stable trend
- tumour volume compared with the vehicle group: smaller than that of the vehicle group
